# According to ChEMBL document CHEMBL1147105, “In vitro and in vivo activities of PD 0305970 and PD 0326448, new bacterial gyrase/topoisomerase inhibitors with potent antibacterial activities versus multidrug-resistant gram-positive and fastidious organism groups” (2007):
# Activity calls are given as the source filed them.
# Assays:
# Streptococcus pyogenes [1] = experiment: Bactericidal activity against Streptococcus pyogenes C203 at 0.008 ug/ml by time-kill study; type: functional, organism-based
# Method in brief: (§1)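 Time-kill in 10 ml of cation-adjusted Mueller-Hinton broth with 3% lysed horse blood, without agitation. Multiples of MIC tested. Samples taken at 0, 2, 4, 6 and 24 h and plated on tryptic soy agar with 5% sheep blood after ≥250-fold dilution, detection limit 10 CFU/ml. Counts read after 24 h at 35°C. Bactericidal defined as a ≥3 log10 drop from the starting inoculum within 24 h.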
# Streptococcus pneumoniae [2] = experiment: Bactericidal activity against Streptococcus pneumoniae SV1 at 2 ug/ml by time-kill study; type: functional, organism-based; method in brief: as §1
# Staphylococcus aureus [3] = experiment: Antibacterial efficacy against methicillin-resistant Staphylococcus aureus SA1417 infected orally dosed CD1 mouse model; type: functional
# Method in brief: (§2)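 Sepsis model in female CD1 mice (6–8 weeks, 18–22 g). Lethal i.p. challenge (0.5 ml) at ≥100 median lethal doses. Streptococci were given in Todd-Hewitt broth; other organisms were given with 20% hog gastric mucin. A single oral gavage dose (0.5 ml, in 0.5% methylcellulose) was given at the time of challenge. The PD50 (mg/kg) was calculated by probit analysis.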
# Streptococcus pyogenes [4] = experiment: Antibacterial efficacy against Streptococcus pyogenes C203 infected orally dosed CD1 mouse model; type: functional; details: C203, po; method in brief: as §2
# Staphylococcus aureus [5] = experiment: Antibacterial efficacy against methicillin-susceptible Staphylococcus aureus UC76 infected orally dosed CD1 mouse model; type: functional; details: UC76, po; method in brief: as §2
# Streptococcus pneumoniae [6] = experiment: Bactericidal activity against Streptococcus pneumoniae SV1 at 0.008 ug/ml by time-kill study; type: functional, organism-based; method in brief: as §1
# Streptococcus pyogenes [7] = experiment: Bactericidal activity against Streptococcus pyogenes C203 at 2 ug/ml by time-kill study; type: functional, organism-based; method in brief: as §1
# Enterococcus faecalis = experiment: Antibacterial efficacy against Enterococcus faecalis MGH2 infected orally dosed CD1 mouse model; type: functional; method in brief: as §2
# Streptococcus pneumoniae [8] = experiment: Antibacterial efficacy against Streptococcus pneumoniae SVI infected orally dosed CD1 mouse model; type: functional; details: po; method in brief: as §2
# Staphylococcus aureus [9] = experiment: Antibacterial efficacy against ciprofloxacin and methicillin-resistant Staphylococcus aureus SA2017 infected orally dosed CD1 mouse model; type: functional; method in brief: as §2
compound,measurement,setting,value
O=C(O)c1cn(C2CC2)c2cc(N3CCNCC3)c(F)cc2c1=O [CIPROFLOXACIN],Activity,Streptococcus pyogenes [1],Active
same,Activity,Streptococcus pneumoniae [2],Active
same,MIC,Staphylococcus aureus [3],0.5 µg/mL
same,ED50,Staphylococcus aureus [3]; read-out: PD50,18 mg/kg
same,MIC,Streptococcus pyogenes [4],0.5 µg/mL
same,ED50,Streptococcus pyogenes [4]; read-out: PD50,> 100 mg/kg
same,MIC,Staphylococcus aureus [5],0.06 µg/mL
same,ED50,Staphylococcus aureus [5]; read-out: PD50,9.1 mg/kg
same,Activity,Streptococcus pneumoniae [6],Active
same,Activity,Streptococcus pyogenes [7],Active
same,MIC,Enterococcus faecalis,0.5 µg/mL
same,MIC,Streptococcus pneumoniae [8],2 µg/mL
same,ED50,Streptococcus pneumoniae [8]; read-out: PD50,> 100 mg/kg
same,MIC,Staphylococcus aureus [9],> 64 µg/mL
same,ED50,Staphylococcus aureus [9]; read-out: PD50,> 100 mg/kg
